Measured values: ChEMBL document CHEMBL1156039, “Nonpeptide urotensin-II receptor antagonists: a new ligand class based on piperazino-phthalimide and piperazino-isoindolinone subunits” (J Med Chem, 2009)
Activity calls are given as the source filed them. No cut-off for these calls is given here. Where a SMILES comes first, the peptide text is derived from it. Bridges are numbered along the chain shown (N, C = ends). [ ]: non-standard residue; d: D form. 2Nal = N[C@@H](Cc1ccc2ccccc2c1)C(=O)O

How the values were obtained:
[1] = Half life in human liver microsomes; format: ADME, Microsome
[2] = molecular target: T1, Urotensin-2 receptor (Homo sapiens, UniProt Q9UKP6); assay: Displacement of [125I]urotensin 2 from urotensin 2 receptor in human RMS13 cells by scintillation proximity assay; format: cell-based
T1 sequence (Q9UKP6 whole entry): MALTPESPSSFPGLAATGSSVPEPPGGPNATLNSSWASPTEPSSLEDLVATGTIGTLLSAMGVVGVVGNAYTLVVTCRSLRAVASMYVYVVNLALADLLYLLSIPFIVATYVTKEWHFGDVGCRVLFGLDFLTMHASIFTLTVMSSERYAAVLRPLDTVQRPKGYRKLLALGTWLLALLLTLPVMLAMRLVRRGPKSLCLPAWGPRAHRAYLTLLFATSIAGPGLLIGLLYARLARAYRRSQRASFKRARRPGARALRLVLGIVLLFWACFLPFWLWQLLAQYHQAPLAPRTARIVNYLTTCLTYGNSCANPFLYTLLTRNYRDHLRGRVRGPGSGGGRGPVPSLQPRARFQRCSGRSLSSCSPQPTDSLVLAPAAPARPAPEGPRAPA

[3] = molecular target: T2, Urotensin-2 receptor (Rattus norvegicus, UniProt P49684); assay: Antagonist activity at rat urotensin 2 receptor expressed in CHOK1 cells assessed as inhibition of urotensin 2-induced intracellular calcium mobilization after 1 hr by FLIPR assay; format: functional, cell-based, CHO-K1
T2 sequence (P49684 whole entry): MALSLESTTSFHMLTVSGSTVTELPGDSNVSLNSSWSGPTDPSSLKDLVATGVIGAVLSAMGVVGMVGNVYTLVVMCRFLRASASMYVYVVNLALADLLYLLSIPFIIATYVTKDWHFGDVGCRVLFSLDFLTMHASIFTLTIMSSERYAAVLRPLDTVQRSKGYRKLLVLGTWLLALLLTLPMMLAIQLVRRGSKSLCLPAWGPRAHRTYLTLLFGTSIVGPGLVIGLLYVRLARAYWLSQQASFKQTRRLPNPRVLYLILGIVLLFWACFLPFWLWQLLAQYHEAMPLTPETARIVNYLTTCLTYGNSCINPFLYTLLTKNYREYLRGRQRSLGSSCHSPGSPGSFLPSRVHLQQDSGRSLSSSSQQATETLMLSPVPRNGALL
Procedure, shortened: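 Stable CHO-K1 line expressing rat UT, selected with G418 and seeded 24 h ahead. Cells loaded with calcium dye for 1 h at 37 °C in HBSS/20 mM HEPES/0.1% BSA/2.5 mM probenecid, pH 7.4. Compound preincubated 10 min, then agonist added: goby U-II 0.1 nM or peptide agonist 0.3 or 1 nM. FLIPR calcium read at 23 °C; N = 2-6.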

[4] = molecular target: T1, Urotensin-2 receptor; assay: Antagonist activity at urotensin 2 receptor in human RMS13 cells assessed as inhibition of urotensin 2-induced intracellular calcium mobilization after 1 hr by FLIPR assay; format: functional, cell-based
Procedure, shortened: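 Human rhabdomyosarcoma (RMS13) cells expressing endogenous UT. Inhibition of U-II-driven calcium mobilization measured by FLIPR; N = 2-6.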

[5] = Inhibition of sodium channel site 2 at 10 uM
Procedure, shortened: (§1)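 Part of a contract panel of 50 receptors and ion channels. Each target was run as a binding assay with a reference ligand, with the test compound at 10 μM.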

[6] = test system: Aorta; assay: Vasorelaxant activity in Wistar rat thoracic aortic ring assessed as inhibition of contraction at 100 nM
[7] = molecular target: Muscarinic acetylcholine receptor M3 (Homo sapiens) (UniProt P20309); assay: Inhibition of human muscarinic M3 receptor at 10 uM
Sequence of Muscarinic acetylcholine receptor M3 (Homo sapiens) (P20309 whole entry, looked up): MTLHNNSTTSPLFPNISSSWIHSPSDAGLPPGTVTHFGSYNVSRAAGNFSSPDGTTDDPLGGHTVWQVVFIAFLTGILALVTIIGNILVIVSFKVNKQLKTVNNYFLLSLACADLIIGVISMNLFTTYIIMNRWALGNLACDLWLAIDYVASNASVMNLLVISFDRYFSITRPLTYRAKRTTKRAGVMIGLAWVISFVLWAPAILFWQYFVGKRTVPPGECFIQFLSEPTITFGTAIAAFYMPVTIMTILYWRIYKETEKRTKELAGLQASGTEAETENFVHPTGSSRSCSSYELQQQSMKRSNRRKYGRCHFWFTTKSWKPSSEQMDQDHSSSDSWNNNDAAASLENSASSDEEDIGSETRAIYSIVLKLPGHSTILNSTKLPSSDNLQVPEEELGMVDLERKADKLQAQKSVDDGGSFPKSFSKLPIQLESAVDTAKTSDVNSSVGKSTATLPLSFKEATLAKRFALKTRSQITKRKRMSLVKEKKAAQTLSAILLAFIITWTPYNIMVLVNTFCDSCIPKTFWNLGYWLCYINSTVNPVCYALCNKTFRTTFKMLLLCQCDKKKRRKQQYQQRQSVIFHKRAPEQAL

[8] = test system: Rattus norvegicus; assay: Inhibition of ear flushing in Sprague-Dawley rat ear-flush model assessed as attenuation of urotensin 2-induced increase in ear pinna temperature at 3 mg/kg, iv administered 15 mins prior to urotensin 2 challenge; format: functional, organism-based; design: dose 3 mg/kg
[9] = molecular target: T3, 5-hydroxytryptamine receptor 1A (Homo sapiens) (UniProt P08908); assay: Inhibition of human 5HT1A receptor at 10 uM
T3 sequence (whole entry): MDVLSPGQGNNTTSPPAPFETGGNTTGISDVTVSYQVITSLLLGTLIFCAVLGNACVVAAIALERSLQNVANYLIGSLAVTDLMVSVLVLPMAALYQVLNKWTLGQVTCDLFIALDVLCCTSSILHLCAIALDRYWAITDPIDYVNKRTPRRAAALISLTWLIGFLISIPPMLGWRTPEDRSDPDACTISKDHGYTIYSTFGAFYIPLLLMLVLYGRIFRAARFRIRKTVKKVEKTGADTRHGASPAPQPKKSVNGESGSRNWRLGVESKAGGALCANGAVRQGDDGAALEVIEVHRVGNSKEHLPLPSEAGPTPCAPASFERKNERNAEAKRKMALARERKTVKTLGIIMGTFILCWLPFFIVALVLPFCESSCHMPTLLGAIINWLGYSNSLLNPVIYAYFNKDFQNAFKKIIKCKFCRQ

[10] = Inhibition of alpha1 adrenergic receptor at 10 uM; procedure, shortened: as §1
[11] = molecular target: T4, Muscarinic acetylcholine receptor M1 (Homo sapiens) (UniProt P11229); assay: Inhibition of human muscarinic M1 receptor at 10 uM
T4 sequence (whole entry): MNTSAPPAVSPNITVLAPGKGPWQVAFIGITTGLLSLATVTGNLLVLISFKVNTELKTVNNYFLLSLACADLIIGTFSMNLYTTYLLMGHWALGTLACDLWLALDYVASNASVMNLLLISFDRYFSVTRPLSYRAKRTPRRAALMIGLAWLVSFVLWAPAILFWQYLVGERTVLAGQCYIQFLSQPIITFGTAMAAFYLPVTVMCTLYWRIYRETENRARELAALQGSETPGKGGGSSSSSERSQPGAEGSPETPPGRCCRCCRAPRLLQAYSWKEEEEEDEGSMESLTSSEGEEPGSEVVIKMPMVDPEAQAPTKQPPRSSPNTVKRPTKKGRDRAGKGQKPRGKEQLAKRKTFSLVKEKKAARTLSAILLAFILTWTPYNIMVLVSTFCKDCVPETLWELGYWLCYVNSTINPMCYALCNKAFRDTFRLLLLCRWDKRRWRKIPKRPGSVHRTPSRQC

[12] = test system: Rattus norvegicus; assay: Inhibition of ear flushing in Sprague-Dawley rat ear-flush model assessed as complete attenuation of urotensin 2-induced increase in ear pinna temperature at 10 mg/kg, iv administered 15 mins prior to urotensin 2 challenge; format: functional, organism-based; design: dose 10 mg/kg
[13] = molecular target: 5-hydroxytryptamine receptor 1B (Homo sapiens) (UniProt P28222); assay: Inhibition of 5HT1B receptor at 10 uM
Sequence of 5-hydroxytryptamine receptor 1B (Homo sapiens) (P28222 whole entry): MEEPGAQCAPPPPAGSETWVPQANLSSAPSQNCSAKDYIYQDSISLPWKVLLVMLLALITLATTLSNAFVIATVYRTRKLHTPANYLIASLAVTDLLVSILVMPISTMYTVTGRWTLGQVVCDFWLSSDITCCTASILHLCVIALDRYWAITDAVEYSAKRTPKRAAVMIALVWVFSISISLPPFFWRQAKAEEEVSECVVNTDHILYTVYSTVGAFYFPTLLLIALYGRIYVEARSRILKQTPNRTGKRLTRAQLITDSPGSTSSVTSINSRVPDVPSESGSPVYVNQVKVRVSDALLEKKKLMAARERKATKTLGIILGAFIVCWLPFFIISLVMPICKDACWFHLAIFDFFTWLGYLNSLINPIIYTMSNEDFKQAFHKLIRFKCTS

[14] = molecular target: T2, Urotensin-2 receptor; assay: Antagonist activity at rat urotensin 2 receptor expressed in CHOK1 cells assessed as inhibition of urotensin 2-induced intracellular calcium mobilization after 10 min by FLIPR assay
[15] = Half life in rat; format: ADME, organism-based; details: in vivo
[16] = Oral bioavailability in rat; format: ADME, organism-based; details: in vivo
[17] = molecular target: T2, Urotensin-2 receptor; assay: Displacement of [125I]urotensin 2 from rat urotensin 2 receptor expressed in CHOK1 cells by scintillation proximity assay; format: cell-based, CHO-K1
Procedure, shortened: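 Membranes from CHO cells stably expressing rat UT were precoupled to WGA-coated SPA beads (15 μg membrane/mg beads, 30 min, room temperature) in 50 mM Tris-HCl, 5 mM MgCl2, 0.1% BSA, pH 7.4. Final conditions: 1.0 mg beads per well, 0.17 nM [125I]-[Tyr]-rat U-II, and varied compound concentrations, shaken 3 h at 22 °C. Nonspecific binding was defined with 1 μM rat U-II.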

[18] = in the assay text read “after 10 min” for “after 1 hr”

| SMILES | Ki [2] | IC50 [4] | IC50 [14] | also measured |
| --- | --- | --- | --- | --- |
| COc1ccc(CN2C(=O)c3cccc(N4CCN(Cc5ccccc5)CC4)c3C2=O)cc1OC | 0.16 µM | – | – | half-life [1]: < 3 min |
| CCN1CCN(c2cccc3c2CN([C@H](CCCNc2cncc(OC)n2)c2ccc(OC)c(OC)c2)C3=O)CC1 | 0.008 µM | 0.062 µM | – | IC50 [3, 18]: 0.004 µM |
| COc1ccc(C(CN)N2C(=O)c3cccc(N4CCN([C@@H](C)c5ccccc5)CC4)c3C2=O)cc1OC (stereo not given in full) | 0.7 µM | – | – | IC50 [3, 18]: 0.3 µM |
| CCN1CCN(c2cccc3c2CN([C@H](CCCNS(=O)(=O)c2cccs2)c2ccc(OC)c(OC)c2)C3=O)CC1 | – | – | – | inhibition [5]: 59%; inhibition at 0.1 µM [6]: 74%; inhibition [7]: 55%; Activity [8]: Active; inhibition [9]: 93%; inhibition [10]: 68%; inhibition [11]: 65%; Activity [12]: Active; inhibition [13]: 66% |
| COc1ccc([C@@H](CCCCNC(=O)OC(C)(C)C)N2C(=O)c3cccc(N4CCN([C@H](C)c5ccccc5)CC4)c3C2=O)cc1OC | > 10 µM | – | – | IC50 [3, 18]: 65 µM |
| CCN1CCN(c2cccc3c2[C@H]2CCC[C@H](c4ccc(OC)c(OC)c4)N2C3=O)CC1 | – | – | 0.014 µM | – |
| COc1ccc([C@@H](CCCNS(=O)(=O)c2ccc(Cl)s2)N2C(=O)c3cccc(N4CCN([C@H](C)c5ccccc5)CC4)c3C2=O)cc1OC | – | – | 1.7 µM | – |
| Cc1cc(NC(=O)NCCN2CCC(O)(Cc3ccccc3)CC2)c2ccccc2n1 [PALOSURAN] | 0.041 µM | 0.32 µM | – | IC50 [3, 18]: > 75 µM |
| COc1cc(Br)c(S(=O)(=O)Nc2ccc(C(F)(F)F)c(O[C@@H]3CCN(C)C3)c2)cc1OC | – | – | – | inhibition at 0.1 µM [6]: 97%; IC50 [3, 18]: 0.034 µM; Activity [12]: Active |
| COc1ccc([C@@H](CCCN(C)S(=O)(=O)c2cccs2)N2Cc3c(cccc3N3CCN(C(C)C)CC3)C2=O)cc1OC | – | 0.5 µM | – | – |
| COc1ccc([C@@H](CCCN(C)S(=O)(=O)c2cccs2)N2Cc3c(cccc3N3CCN(C4CC4)CC3)C2=O)cc1OC | – | 1.2 µM | – | – |
| CCN1CCN(c2cccc3c2CN([C@H](CCCNC(=O)c2cccs2)c2ccc(OC)c(OC)c2)C3=O)CC1 | – | 0.14 µM | – | – |
| COc1ccc([C@@H](CCCNS(C)(=O)=O)N2C(=O)c3cccc(N4CCN([C@H](C)c5ccccc5)CC4)c3C2=O)cc1OC | 1.4 µM | – | 0.11 µM | – |
| COc1ccc(C(CNC(=O)OC(C)(C)C)N2C(=O)c3cccc(N4CCN([C@@H](C)c5ccccc5)CC4)c3C2=O)cc1OC (stereo not given in full) | 0.43 µM | – | 0.12 µM | – |
| CCN1CCN(c2cccc3c2CN([C@H](CCCN(C)S(=O)(=O)c2cccs2)c2ccc(OC)c(OC)c2)C3=O)CC1 | < 0.005 µM | – | – | – |
| COc1ccc(CN2C(=O)c3cccc(N4CCN([C@H](C)c5ccccc5)CC4)c3C2=O)cc1OC | – | 1.9 µM | – | half-life [1]: 29 min; half-life [15]: 240 min; bioavailability [16]: 33% |
| COc1ccc(CN2C(=O)c3cccc(N4CCN(Cc5c(F)cccc5F)CC4)c3C2=O)cc1OC | 0.31 µM | – | 1 µM | half-life [1]: < 3 min |
| CCN1CCN(c2cccc3c2CN([C@H](CCCNc2cncc(Cl)n2)c2ccc(OC)c(OC)c2)C3=O)CC1 | 0.062 µM | 0.5 µM | 0.001 µM | – |
| COc1ccc([C@@H](CCCNC(=O)c2cnoc2C)N2Cc3c(cccc3N3CCN([C@H](C)c4ccccc4)CC3)C2=O)cc1OC | 0.015 µM | 0.32 µM | – | IC50 [3, 18]: 0.006 µM |
| CC(=O)N[C@H]1CSSC[C@@H](C(N)=O)NC(=O)[C@H](Cc2ccc3ccccc3c2)NC(=O)[C@H](CCCCN)NC(=O)[C@H](Cc2c[nH]c3ccccc23)NC(=O)[C@H](Cc2ccccc2)NC1=O (Ac-CFWK[2Nal]C-NH2; disulfide 1-6) | – | – | – | EC50 [3]: 0.00054 µM; Ki [17]: 0.00012 µM |
| COc1ccc([C@@H](CCCN(C)S(=O)(=O)c2cccs2)N2Cc3c(cccc3N3CCN(C)CC3)C2=O)cc1OC | < 0.006 µM | – | – | – |
| CCN1CCN(c2cccc3c2CN([C@H](CCCNS(=O)(=O)c2cn(C)c(C)n2)c2ccc(OC)c(OC)c2)C3=O)CC1 | 0.025 µM | 0.051 µM | – | IC50 [3]: 0.023 µM |
| COc1ccc(C(CCNS(=O)(=O)c2cccs2)N2C(=O)c3cccc(N4CCN([C@H](C)c5ccccc5)CC4)c3C2=O)cc1OC (stereo not given in full) | 0.27 µM | – | 0.12 µM | – |
| COc1ccc(C(CCCNS(=O)(=O)c2cccs2)N2C(=O)c3cccc(N4CCN([C@H](C)c5ccccc5)CC4)c3C2=O)cc1OC (stereo not given in full) | – | 0.25 µM | – | – |
| COc1ccc(C(CNS(=O)(=O)c2cccs2)N2C(=O)c3cccc(N4CCN([C@@H](C)c5ccccc5)CC4)c3C2=O)cc1OC (stereo not given in full) | 0.29 µM | – | – | IC50 [3, 18]: 0.075 µM |
| COc1ccc(C(CCNC(=O)OC(C)(C)C)N2C(=O)c3cccc(N4CCN([C@@H](C)c5ccccc5)CC4)c3C2=O)cc1OC (stereo not given in full) | 0.54 µM | – | 0.11 µM | – |
